Columns and labels:
[1] = Cytotoxicity against human Leukemia cancer cells incubated for 48 hrs by SRB assay; assay type: functional; details: Leukemia cell, read-out: LC50 (the source's name)
Method in brief: (§1)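 NCI DTP five-concentration screen. Cells were seeded at 5 × 10³–4 × 10⁴ cells/well, depending on the line. Compounds were diluted in fresh medium and added at scalar concentrations over 0–1000 µM or 0–100 µM. After 48 h the cells were fixed in situ, stained with sulforhodamine B, and optical density was read. GI50, TGI and LC50 were derived by NCI procedures, and the panel mean is the mean graph midpoint.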

[2] = system: Colon carcinoma cell; assay: Cytostatic activity against human Colon carcinoma cells incubated for 48 hrs by SRB assay; assay type: functional
Method in brief: (§2)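 NCI-60 five-concentration screen: lines seeded 5×10^3–4×10^4 cells/well depending on line; compound diluted in fresh medium at scalar concentrations 0–100 or 0–1000 μM; 48 h exposure, in situ fixation, sulforhodamine B protein staining, optical density read; GI50, TGI and LC50 per NCI procedures; panel mean = mean graph midpoint.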

[3] = system: CNS carcinoma cell; assay: Cell growth inhibition of human CNS carcinoma cells incubated for 48 hrs by SRB assay; assay type: functional; method in brief: as §2
[4] = Cell growth inhibition of human Leukemia cancer cells incubated for 48 hrs by SRB assay; assay type: functional; method in brief: as §2
[5] = system: Ovarian cancer cell line; assay: Cytostatic activity against human Ovarian cancer cells incubated for 48 hrs by SRB assay; assay type: functional; method in brief: as §2
[6] = system: Breast cancer cell line; assay: Cytotoxicity against human Breast cancer cells incubated for 48 hrs by SRB assay; assay type: functional; method in brief: as §2
[7] = system: Prostatic carcinoma cell; assay: Cell growth inhibition of human Prostate carcinoma cells incubated for 48 hrs by SRB assay; assay type: functional; method in brief: as §2
[8] = system: Colon carcinoma cell; assay: Cytotoxicity against human Colon carcinoma cells incubated for 48 hrs by SRB assay; assay type: functional; method in brief: as §2
[9] = system: Melanoma cell line; assay: Cell growth inhibition of human Melanoma cells incubated for 48 hrs by SRB assay; assay type: functional; method in brief: as §2
[10] = system: Renal cancer cell line; assay: Cytostatic activity against human Renal cancer cells incubated for 48 hrs by SRB assay; assay type: functional; method in brief: as §2
[11] = system: Panel NCI-60 (60 carcinoma cell lines); assay: Cytostatic activity against human Panel NCI-60 (60 carcinoma cell lines) incubated for 48 hrs by SRB assay; assay type: functional; method in brief: as §2
[12] = system: Panel NCI-60 (60 carcinoma cell lines); assay: Cell growth inhibition of human Panel NCI-60 (60 carcinoma cell lines) incubated for 48 hrs by SRB assay; assay type: functional; method in brief: as §2
[13] = system: Breast cancer cell line; assay: Cell growth inhibition of human Breast cancer cells incubated for 48 hrs by SRB assay; assay type: functional; details: read-out: LC50 (the source's name); method in brief: as §1
[14] = system: Breast cancer cell line; assay: Cytostatic activity against human Breast cancer cells incubated for 48 hrs by SRB assay; assay type: functional; method in brief: as §2
[15] = Cytostatic activity against human Leukemia cancer cells incubated for 48 hrs by SRB assay; assay type: functional, Leukemia cell; method in brief: as §2
[16] = system: Melanoma cell line; assay: […] against human Melanoma cells incubated for 48 hrs by SRB assay; assay type: functional; details: read-out: LC50 (the source's name); method in brief: as §1
[17] = system: NSCLC; assay: Cell growth inhibition of human NSCLC cells incubated for 48 hrs by SRB assay; assay type: functional; method in brief: as §2
[18] = system: CNS carcinoma cell; assay: Cytostatic activity against human CNS carcinoma cells incubated for 48 hrs by SRB assay; assay type: functional; method in brief: as §2
[19] = system: Renal cancer cell line; assay: Cell growth inhibition of human Renal cancer cells incubated for 48 hrs by SRB assay; assay type: functional; method in brief: as §2
[20] = system: Ovarian cancer cell line; assay: Cytotoxicity against human Ovarian cancer cells incubated for 48 hrs by SRB assay; assay type: functional; method in brief: as §2

SMILES | CC50 [1] [µM] | TGI [2] [µM] | GI50 [3] [nM] | GI50 [4] [nM] | TGI [5] [µM] | GI [6] [µM] | GI [7] [µM] | GI [8] [µM] | GI [9] [µM] | GI [10] [µM] | GI [11] [µM] | GI50 [12] [nM] | CC50 [13] [nM] | TGI [14] [µM] | GI [15] [µM] | CC50 [16] [µM] | GI [17] [µM] | GI [18] [µM] | GI50 [19] [nM] | GI [20] [µM]
Cc1cc2c(cc1O)/C(=C\c1cc(C(C)(C)C)cc(C=O)c1O)C(=O)N2 | 81.3 | 11.5 | 1200 | 680 | 9.55 | 77.62 | 0.87 | 38.02 | 1.78 | 11.48 | 8.91 | 1910 | 1820 | 14.8 | 3.72 | 5.75 | 3.47 | 10 | 2570 | 56.23
COc1cc2c(c(OC)c1OC)C(=Cc1cc(C(C)(C)C)cc(/C=C3\C(=O)Nc4cc(OC)c(OC)c(OC)c43)c1O)C(=O)N2 | 60.3 | 3.89 | 1620 | 2190 | 5.13 | 50.12 | 1.91 | 8.13 | 1.82 | 4.9 | 4.37 | 1950 | 1860 | 4.9 | 6.03 | 3.63 | 1.95 | 3.31 | 2190 | 25.12
CC(C)(C)c1cc(/C=C2/C(=O)Nc3cccc(F)c32)c(O)c(/C=C2/C(=O)Nc3cccc(F)c32)c1 | 22.9 | 6.46 | 2090 | 1580 | 5.89 | 33.88 | 2.75 | 16.98 | 2.29 | 7.24 | 6.46 | 2140 | 2040 | 8.51 | 4.79 | 5.5 | 2.14 | 6.46 | 2450 | 15.49
COc1ccc2[nH]c(Cl)c(/C=C3/C(=O)N(C)c4cc5c(cc43)/C(=C\c3c(Cl)[nH]c4ccc(OC)cc34)C(=O)N5C)c2c1 | 89.1 | 4.68 | 1740 | 2240 | 4.69 | 21.88 | 1.95 | 11.75 | 2.04 | 4.47 | 4.9 | 2040 | 3160 | 6.31 | 6.17 | 4.9 | 1.78 | 4.07 | 1780 | 12.59
CC(C)(C)c1cc(/C=C2/C(=O)Nc3ccc(F)cc32)c(O)c(/C=C2/C(=O)Nc3ccc(F)cc32)c1 | 60.3 | 14.8 | 2950 | 3090 | 15.8 | 46.77 | 3.89 | 42.66 | 3.02 | 14.13 | 13.8 | 3800 | 3800 | 19.5 | 12.02 | 9.77 | 4.17 | 12.02 | 4680 | 47.86

— ChEMBL document CHEMBL5500359, “Identification of a new bisindolinone arresting IGROV1 cells proliferation” (Eur J Med Chem, 2024)
